# Values joined by “and” are separate entries in the source; they are usually repeats but may differ in a detail not shown here. Equal entries are not always repeated. Where two headings read alike, the source gives them in different places.
# T1: TfIMPDH (Tritrichomonas foetus, UniProt P50097)
# T1 sequence (P50097 1-503): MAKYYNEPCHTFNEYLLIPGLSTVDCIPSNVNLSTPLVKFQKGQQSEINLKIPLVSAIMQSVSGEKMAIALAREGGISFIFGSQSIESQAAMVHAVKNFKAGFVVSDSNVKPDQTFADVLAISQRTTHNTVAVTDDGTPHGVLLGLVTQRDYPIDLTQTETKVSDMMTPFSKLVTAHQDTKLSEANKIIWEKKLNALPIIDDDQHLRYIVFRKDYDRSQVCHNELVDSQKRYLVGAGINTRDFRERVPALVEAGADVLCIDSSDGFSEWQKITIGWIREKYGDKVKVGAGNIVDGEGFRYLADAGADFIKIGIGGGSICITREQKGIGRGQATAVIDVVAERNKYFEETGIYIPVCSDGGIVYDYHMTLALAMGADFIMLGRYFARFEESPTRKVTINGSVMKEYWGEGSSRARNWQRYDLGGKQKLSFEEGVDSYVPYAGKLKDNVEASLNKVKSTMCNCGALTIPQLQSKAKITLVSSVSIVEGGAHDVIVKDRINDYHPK
# T2: CpIMPDH (Cryptosporidium parvum, UniProt Q8T6T2)
# T2 sequence (Q8T6T2 1-400): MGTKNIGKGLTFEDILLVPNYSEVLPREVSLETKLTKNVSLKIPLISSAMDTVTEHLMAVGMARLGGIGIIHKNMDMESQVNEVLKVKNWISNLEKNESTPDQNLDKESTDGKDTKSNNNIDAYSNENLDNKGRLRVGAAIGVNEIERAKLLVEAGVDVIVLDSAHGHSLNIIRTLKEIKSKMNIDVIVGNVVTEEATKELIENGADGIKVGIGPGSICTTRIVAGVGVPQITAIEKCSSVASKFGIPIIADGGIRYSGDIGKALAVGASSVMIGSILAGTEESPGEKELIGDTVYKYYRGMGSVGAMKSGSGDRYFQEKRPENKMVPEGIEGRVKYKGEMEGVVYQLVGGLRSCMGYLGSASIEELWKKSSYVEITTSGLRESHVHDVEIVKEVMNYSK
# Experiments:
# TfIMPDH [1] = molecular target: T1, TfIMPDH; details: refs 14 and 23; cited from earlier work
# CpIMPDH [2] = molecular target: T2, CpIMPDH; experiment: Equilibrium dissociation constants by intrinsic protein fluorescence; format: binding; details: for Kd: free enzyme, 50 mM Tris-HCl, pH 8.0, 100 mM KCl, 1 mM DTT, 25 °C
# hIMPDH2 [3] = molecular target: T3, hIMPDH2 (Homo sapiens, UniProt P12268); experiment: Steady-state kinetics of hIMPDH2; format: biochemical; details: NAD^+ varied, 400 μM IMP, H2O vs D2O
# Outline: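 Buffer was 50 mM Tris-HCl pH 8.0, 100 mM KCl, 1 mM DTT, made in H2O or D2O, with D2O meter readings adjusted by adding 0.4. Runs were at 25 °C. […] Steady-state parameters came from eq 2.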
# hIMPDH2 [4] = molecular target: T3, hIMPDH2; experiment: Pre-steady-state kinetics and global fits of the hIMPDH2 reaction; format: biochemical; details: for Kapp ([NAD^+] at 1/2 kmax) / kmax/Kapp / kmax: fluorescence; for kmax: NAD^+ varied, 4 μM enzyme
# TfIMPDH [5] = molecular target: T1, TfIMPDH; experiment: Inhibition by ligands of the dinucleotide site, TfIMPDH; format: biochemical
# hIMPDH2 [6] = molecular target: T3, hIMPDH2; details: cited from earlier work
# CpIMPDH [7] = molecular target: T2, CpIMPDH; experiment: Pre-steady-state kinetics and global fits of the CpIMPDH reaction; format: biochemical
# CpIMPDH [8] = molecular target: T2, CpIMPDH; experiment: Steady-state kinetics of CpIMPDH; format: biochemical; details: for D2Okcat (solvent deuterium isotope effect on kcat): dinucleotide varied, 500 μM IMP, H2O vs D2O
# hIMPDH2 [9] = molecular target: T3, hIMPDH2; details: cited from earlier work; remark: listed apart in the source
# CpIMPDH [10] = molecular target: T2, CpIMPDH; experiment: XMP binding kinetics by stopped-flow protein fluorescence; details: 0.4 μM enzyme, 30 or 120 μM XMP, 25 °C
# CpIMPDH [11] = molecular target: T2, CpIMPDH; details: cited from earlier work
# [12] = substrate: NC(=O)c1ccc[n+]([C@@H]2O[C@H](COP(=O)([O-])OP(=O)(O)OC[C@H]3O[C@@H](n4cnc5c(N)ncnc54)[C@H](O)[C@@H]3O)[C@@H](O)[C@H]2O)c1; experiment: Pre-steady-state kinetics and global fits of the CpIMPDH reaction; format: biochemical, Cryptosporidium parvum; details: other: calculated from global-fit rate constants (eq 12)
molecule,measurement,setting,value
"NC(=O)c1ccc[n+]([C@@H]2O[C@H](COP(=O)([O-])OP(=O)(O)OC[C@H]3O[C@@H](n4cnc5c(N)ncnc54)[C@H](O)[C@@H]3O)[C@@H](O)[C@H]2O)c1 [NAD^+, nicotinamide adenine dinucleotide]",Kii,TfIMPDH [1],6.8 ± 1.8 mM
same,Kd,CpIMPDH [2]; Kd,14 ± 1 µM
same,D2Okcat (solvent deuterium isotope effect on kcat),hIMPDH2 [3],1.8 ± 0.1
same,Kd,"hIMPDH2 [4]; Kintr (intrinsic binding constant), NAD^+, derived from the global fits, Kc ≤0.2",590 µM
same,Kapp ([NAD^+] at 1/2 kmax),hIMPDH2 [4]; burst phase,86 ± 5 µM
same,kmax/Kapp,hIMPDH2 [4]; burst phase,140000 M⁻¹ s⁻¹
same,kmax,hIMPDH2 [4]; burst phase,12 ± 1 s⁻¹
same,Kapp ([NAD^+] at 1/2 kmax),hIMPDH2 [4]; lag phase,68 ± 1 µM
same,kmax/Kapp,hIMPDH2 [4]; lag phase,340000 M⁻¹ s⁻¹
same,kmax,hIMPDH2 [4]; lag phase,23 ± 1 s⁻¹
same,Kd,TfIMPDH [5],70 µM
same,kcat,"hIMPDH2 [6]; NAD^+ reaction, pH 8.0, 25 °C",0.39 ± 0.01 ^c s^−1
same,Km,hIMPDH2 [6]; read-out: KM dinucleotide,6 ± 1 µM
same,k12/k11 = Kii (NAD^+ binding to E-XMP*),hIMPDH2 [6]; value fixed for global fitting,590 µM
same,Kd,"CpIMPDH [7]; Kintr (intrinsic binding constant), NAD^+, derived from the global fits, Kc = 4",300 µM
same,kmax/Kapp,CpIMPDH [7]; monitored by absorbance,80000 M⁻¹ s⁻¹
same,Kapp ([NAD^+] at 1/2 kmax),"CpIMPDH [7]; monitored by absorbance, 500 μM IMP",510 ± 90 µM
same,"kmax (maximal kobs of burst, kburst)","CpIMPDH [7]; monitored by absorbance, NAD^+ varied, 500 μM IMP",41 ± 2 s⁻¹
same,kmax/Kapp,CpIMPDH [7]; monitored by fluorescence,56000 M⁻¹ s⁻¹
same,Kapp ([NAD^+] at 1/2 kmax),"CpIMPDH [7]; monitored by fluorescence, 500 μM IMP",290 ± 60 µM
same,kmax (maximal kobs of burst),"CpIMPDH [7]; monitored by fluorescence, NAD^+ varied, 500 μM IMP",16 s⁻¹ and 16 ± 1 s⁻¹
same,D2Okcat (solvent deuterium isotope effect on kcat),CpIMPDH [8],2.6 and 2.6 ± 0.1
"O=c1[nH]c(=O)c2ncn([C@@H]3O[C@H](COP(=O)(O)O)[C@@H](O)[C@H]3O)c2[nH]1 [XMP, xanthosine 5′-monophosphate]",Kd,CpIMPDH [2]; Kd,5.6 ± 0.6 µM
same,Kd,hIMPDH2 [9],140 µM
same,rate of XMP binding / release (too fast to measure),CpIMPDH [10],≥ 200 s⁻¹
"Nc1ncnc2c1ncn2[C@@H]1O[C@H](COP(=O)(O)OP(=O)(O)O)[C@@H](O)[C@H]1O [ADP, adenosine-5′-diphosphate]",Ki,CpIMPDH [11],42000 ± 6000 µM
same,Ki,TfIMPDH [1],31000 ± 2000 µM
"CC(=O)c1ccc[n+]([C@@H]2O[C@H](COP(=O)([O-])OP(=O)(O)OC[C@H]3O[C@@H](n4cnc5c(N)ncnc54)[C@H](O)[C@@H]3O)[C@@H](O)[C@H]2O)c1 [APAD^+, 3-acetylpyridine adenine dinucleotide]",D2Okcat (solvent deuterium isotope effect on kcat),CpIMPDH [8],3.3 and 3.3 ± 0.1
same,Km,"CpIMPDH [8]; read-out: KM dinucleotide, pH 8.0, 25 °C, APAD^+ at saturating IMP (500 μM)",190 ± 9 µM
"NC(=O)C1=CN([C@@H]2O[C@H](COP(=O)(O)OP(=O)(O)OC[C@H]3O[C@@H](n4cnc5c(N)ncnc54)[C@H](O)[C@@H]3O)[C@@H](O)[C@H]2O)C=CC1 [NADH, reduced nicotinamide adenine dinucleotide]",Kd,CpIMPDH [2],2.3 ± 0.2 µM
same,factor of greater affinity of NADH than NAD^+,CpIMPDH [2]; ratio of Kd values,6
"NC(=O)c1csc([C@@H]2O[C@H](CO)[C@@H](O)[C@H]2O)n1 [Tz, 2-β-D-ribofuranosylthiazole-4-carboxamide]",Ki,TfIMPDH [1],50000 ± 10000 µM
"Nc1nc2c(ncn2[C@@H]2O[C@H](COP(=O)(O)O)[C@@H](O)[C@H]2O)c(=O)[nH]1 [GMP, guanosine monophosphate]",Kd,CpIMPDH [2],4.8 ± 0.6 µM
CpIMPDH (Cryptosporidium parvum) (protein) MGTKNIGKGLTFEDILLVPNYSEVLPREVSLETKLTKNVSLKIPLISSAMDTVTEHLMAVGMARLGGIGIIHKNMDMESQVNEVLKVKNWISNLEKNESTPDQNLDKESTDGKDTKSNNNIDAYSNENLDNKGRLRVGAAIGVNEIERAKLLVEAGVDVIVLDSAHGHSLNIIRTLKEIKSKMNIDVIVGNVVTEEATKELIENGADGIKVGIGPGSICTTRIVAGVGVPQITAIEKCSSVASKFGIPIIADGGIRYSGDIGKALAVGASSVMIGSILAGTEESPGEKELIGDTVYKYYRGMGSVGAMKSGSGDRYFQEKRPENKMVPEGIEGRVKYKGEMEGVVYQLVGGLRSCMGYLGSASIEELWKKSSYVEITTSGLRESHVHDVEIVKEVMNYSK,Km,[12],40 µM

# — paper PMC2646883 (Biochemistry, 2008)
